Measurements published in PMC11022936 (Drug Metabolism and Disposition, 2023).
“And” between values parts separate entries of the source, which are not always exact repeats. Equal values may be shown once. Read-outs that look alike come from different tables or passages of the source.

Columns and labels:
[1] = human; ref Tong et al., 2010; cited from earlier work
[2] = Dog 3-month repeated-dose GLP toxicity study; conditions: both, in vivo, po, 100 mg/kg/day
[3] = dogs; ref Inghardt et al., 2022; cited from earlier work
[4] = Human MAD study, plasma AUC0-24h pools, metabolite concentrations; format: in vivo; conditions: human AUC0-24h plasma pool
In short: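 Plasma came from healthy male volunteers given unlabelled test compound once daily in a phase I multiple-ascending-dose study. Groups: 5 mg (day 10, n = 8), 10 mg (day 14, n = 8), 15 mg (day 10, n = 7). Samples were pooled time-proportionally across participants into one AUC0-24h pool per dose, protein-precipitated and run by LC-HRMS. DRE = summed concentrations of parent plus quantified metabolites.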

[5] = test system: MPO; conditions: read-out: potency toward MPO (IC50); in vitro; ref Inghardt et al., 2022; cited from earlier work
[6] = format: in vivo, rat; conditions: for Total % of dose (total radioactivity in sample), feces / Total % of dose (total radioactivity in sample), urine / percentage of dose in feces / percentage of dose in urine: 0-48 h pool; for percentage of dose in feces / percentage of dose in urine: single oral 40 mg/kg; for concentration at 1 h / concentration at 3 h / concentration at 8 h: Han Wistar, rat, plasma, po; for administered dose recovered in feces (mean) / urinary excretion of administered dose (mean): intact male and female rats
[7] = Rat 3-month repeated-dose GLP toxicity study; conditions: both, SD, in vivo, po, 125 mg/kg/day
[8] = ref Inghardt et al., 2022; cited from earlier work
[9] = Mouse 28-day repeat dose, plasma metabolite profiling; format: in vivo; conditions: mouse plasma AUC0-24h pool
[10] = Fraction unbound in plasma, equilibrium dialysis; format: in vitro ADME; conditions: dog plasma, 10 µmol/L, 37°C, 16 h, mean ± S.D., n = 3
In short: (§1)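 Equilibrium dialysis used frozen pooled plasma (n>3 donors, K2-EDTA): human (mixed sex), rat (male Han Wistar), dog (male beagle). Plasma spiked with test compound at 0.1, 1.0 or 10 was dialysed against phosphate buffer pH 7.4 for 16 h at 37°C, in triplicate. Calibration standards were made in spiked plasma. fu = buffer concentration / plasma concentration. Recovery = total compound found after dialysis / total added.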

[11] = Fraction unbound in plasma, equilibrium dialysis; format: in vitro ADME; conditions: rat plasma, 10 µmol/L, 37°C, 16 h, mean ± S.D., n = 3
In short: as §1

[12] = rats; ref Inghardt et al., 2022; cited from earlier work
[13] = Fraction unbound in plasma, equilibrium dialysis; format: in vitro ADME; conditions: human plasma, 1 µmol/L, 37°C, 16 h, mean ± S.D., n = 3
In short: as §1

[14] = BDC male rats, oral, 0-24 h pool
[15] = female intact rats, oral 40 mg/kg
[16] = female intact rats, oral 40 mg/kg, 40 mg/kg
[17] = male intact rats, oral 40 mg/kg, 40 mg/kg
[18] = male intact rats, oral 40 mg/kg, listed as [^14C]AZD4831, 40 mg/kg

Compound: c1cc2c3c(c1)[C@H]1CCC[C@H]1CN3CCNC2 [vabicaserin]
- exposure of the carbamoyl glucuronide metabolite relative to parent [1]: 60 fold

Compound: C[C@@H](N)c1cc(Cl)ccc1Cn1c(=S)[nH]c(=O)c2[nH]ccc21 [AZD4831, (R)-1-(2-(1-aminoethyl)-4-chlorobenzyl)-2-thioxo-2,3-dihydro-1H-pyrrolo[3,2-d]pyrimidin-4(5H)-one]
- NOAEL at 3 month [2]: 100 mg/kg/day
- bioavailability [3]: good bioavailability
- clearance [3]: moderate clearance
- plasma concentration ([4]; 5 mg once daily): 0.028 µM
- plasma concentration ([4]; 10 mg once daily): 0.053 µM
- plasma concentration ([4]; 15 mg once daily): 0.086 µM
- IC50 [5]: 1.5 nM
- dose fraction excreted in bile within 0-24 hours ([6]; BDC female rats, oral 40 mg/kg): 10%
- percent of administered dose in bile ([6]; BDC female rats, oral, 0-24 h pool): 0.2%
- dose fraction excreted in bile within 0-24 hours ([6]; BDC male rats, oral 40 mg/kg): 21%
- percent of administered dose in bile [6, 14]: < 0.1%
- percent of dose in feces [6, 14]: 20%
- percent of dose in urine [6, 14]: 26%
- Sum % of dose (integrated radioactive peaks), feces [6, 15]: 35.5 % of dose
- Sum % of dose (integrated radioactive peaks), urine [6, 15]: 31.3 % of dose
- Total % of dose (total radioactivity in sample), feces [6, 16]: 43 % of dose
- Total % of dose (total radioactivity in sample), urine [6, 16]: 34 % of dose
- Total % of dose (total radioactivity in sample), urine ([6]; female intact rats, oral 40 mg/kg, listed as [^14C]AZD4831, 40 mg/kg): 34.4 % of dose
- percentage of dose in feces ([6]; female intact rats, 40 mg/kg): 31 % of dose and 30.7 % of dose
- percentage of dose in urine ([6]; female intact rats, 40 mg/kg): 30 % of dose and 30.3 % of dose
- Sum µmol equiv/L (integrated radioactive peaks) in plasma ([6]; female rats, 1 h): 10.4 µmol equiv/L
- Total µmol equiv/L (total radioactivity) in plasma ([6]; female rats, 1 h, oral): 12.5 µmol equiv/L
- % of total radioactivity in plasma ([6]; female rats, 1 h, oral 40 mg/kg): 72.8 % of total
- Sum µmol equiv/L (integrated radioactive peaks) in plasma ([6]; female rats, 3 h): 13.8 µmol equiv/L
- Total µmol equiv/L (total radioactivity) in plasma ([6]; female rats, 3 h, oral): 15.9 µmol equiv/L
- % of total radioactivity in plasma ([6]; female rats, 3 h, oral 40 mg/kg): 77.5 % of total
- Sum µmol equiv/L (integrated radioactive peaks) in plasma ([6]; female rats, 8 h): 11.7 µmol equiv/L
- Total µmol equiv/L (total radioactivity) in plasma ([6]; female rats, 8 h, oral): 13.4 µmol equiv/L
- % of total radioactivity in plasma ([6]; female rats, 8 h, oral 40 mg/kg): 82.1 % of total
- concentration at 1 h ([6]; female, 40 mg/kg): 9.1 µM
- concentration at 3 h ([6]; female, 40 mg/kg): 12.3 µM
- concentration at 8 h ([6]; female, 40 mg/kg): 11 µM
- administered dose recovered in feces (mean) ([6]; intravenous): 46.9%
- urinary excretion of administered dose (mean) ([6]; intravenous): 37.7%
- administered dose recovered in feces (mean) ([6]; oral): 51.9%
- urinary excretion of administered dose (mean) ([6]; oral): 32.0%
- Sum % of dose (integrated radioactive peaks), feces ([6]; male intact rats, oral 40 mg/kg): 45.9 % of dose
- Total % of dose (total radioactivity in sample), feces [6, 17]: 59 % of dose
- Total % of dose (total radioactivity in sample), urine [6, 17]: 28 % of dose
- Total % of dose (total radioactivity in sample), feces [6, 18]: 58.7 % of dose
- Total % of dose (total radioactivity in sample), urine [6, 18]: 28.2 % of dose
- percentage of dose in feces ([6]; male intact rats, 40 mg/kg): 40 % of dose and 39.6 % of dose
- percentage of dose in urine ([6]; male intact rats, 40 mg/kg): 20 % of dose and 20.3 % of dose
- Sum µmol equiv/L (integrated radioactive peaks) in plasma ([6]; male rats, 1 h): 20.3 µmol equiv/L
- Total µmol equiv/L (total radioactivity) in plasma ([6]; male rats, 1 h, oral): 23.4 µmol equiv/L
- % of total radioactivity in plasma ([6]; male rats, 1 h, oral 40 mg/kg): 78.2 % of total
- Sum µmol equiv/L (integrated radioactive peaks) in plasma ([6]; male rats, 3 h): 13.6 µmol equiv/L
- Total µmol equiv/L (total radioactivity) in plasma ([6]; male rats, 3 h, oral): 17.1 µmol equiv/L
- % of total radioactivity in plasma ([6]; male rats, 3 h, oral 40 mg/kg): 66.8 % of total
- Sum µmol equiv/L (integrated radioactive peaks) in plasma ([6]; male rats, 8 h): 13.7 µmol equiv/L
- Total µmol equiv/L (total radioactivity) in plasma ([6]; male rats, 8 h, oral): 16.9 µmol equiv/L
- % of total radioactivity in plasma ([6]; male rats, 8 h, oral 40 mg/kg): 70.9 % of total
- concentration at 1 h ([6]; male, 40 mg/kg): 18.3 µM
- concentration at 3 h ([6]; male, 40 mg/kg): 11.4 µM
- concentration at 8 h ([6]; male, 40 mg/kg): 12 µM
- radioactivity recovered in bile (mean) ([6]; orally dosed BDC female rats): 10.4%
- radioactivity recovered in feces (mean) ([6]; orally dosed BDC female rats): 23.2%
- radioactivity recovered in urine (mean) ([6]; orally dosed BDC female rats): 54.7%
- radioactivity recovered in bile (mean) ([6]; orally dosed BDC male rats): 21.4%
- radioactivity recovered in feces (mean) ([6]; orally dosed BDC male rats): 27.5%
- radioactivity recovered in urine (mean) ([6]; orally dosed BDC male rats): 37.3%
- share of radioactivity (integrated radiochromatographic peaks) in plasma ([6]; rats, oral 40 mg/kg, all time points (1, 3, 8 h)): > 67%
- NOAEL at 3 month [7]: 125 mg/kg/day
- permeability [8]: high permeability
- Drug-Related Exposure (%) ([9]; day 28, Female (125 mg/kg)): 76%
- Drug-Related Exposure (%) ([9]; day 28, Female (250 mg/kg)): 74%
- Drug-Related Exposure (%) ([9]; day 28, Female (500 mg/kg)): 57%
- Drug-Related Exposure (%) ([9]; day 28, Male (125 mg/kg)): 78%
- percentage free drug in plasma [10]: 31.9 ± 0.50%
- percentage free drug in plasma [11]: 22.0 ± 0.49%
- bioavailability [12]: good bioavailability
- clearance [12]: moderate clearance
- percentage free drug in plasma [13]: 36.1 ± 1.0%
